Results from ChEMBL document CHEMBL1124110, “Synthesis and pharmacological evaluation of 5,6-exo-epoxy-7-oxabicyclo[2.2.1]heptane derivatives” (J Med Chem, 1988).

How the values were obtained:
Assay type in all cases: functional
Homo sapiens = species on record: Homo sapiens; test: Inhibition of platelet aggregation induced by arachidonic acid(AA) in human platelet-rich plasma; details: read-out: I50
Outline: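 Human platelet-rich plasma; aggregation triggered by arachidonic acid. Potency is expressed as the I50 (concentration giving 50% inhibition), reported as mean ± SEM or as mean ± range when n = 2.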

Cavia porcellus [1] = test: Percent inhibition of increase in pulmonary resistance was measured on arachidonic acid induced bronchoconstriction in the anesthetized guinea pig after 10 min
Outline: (§1)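 Anesthetized guinea pigs received the test agent at 1 mg/kg iv. Arachidonic acid (0.5 mg/kg iv) injections were given as challenge. Rises in pulmonary resistance were recorded, and percent inhibition was scored at 3, 10 and 30 min. Values are mean ± SEM, n = 3–5 animals.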

Cavia porcellus [2] = test: Percent inhibition of increase in pulmonary resistance was measured on arachidonic acid induced bronchoconstriction in the anesthetized guinea pig after 3 min; outline: as §1
Cavia porcellus [3] = test: Percent inhibition of increase in pulmonary resistance was measured on arachidonic acid induced bronchoconstriction in the anesthetized guinea pig after 30 min; outline: as §1

Row | SMILES | IC50 (Homo sapiens) | Inhibition (Cavia porcellus [1]) | Inhibition (Cavia porcellus [2]) | Inhibition (Cavia porcellus [3])
1 | O=C(O)CCC/C=C\CC1C(/C=C/[C@@H](O)C2CCCCC2)C2OC1C1OC21 (some centres not stated) | 5.2 µM | – | – | –
2 | O=C(O)CCC/C=C\CC1C(/C=C/[C@@H](O)CCc2ccccc2)C2OC1C1OC21 (some centres not stated) | 1.6 µM | – | – | –
3 | CCCCC(C)(C)[C@H](O)/C=C/C1C(C/C=C\CCCC(=O)O)C2OC1C1OC21 (some centres not stated) | 2.2 µM | – | – | –
4 | O=C(O)COc1ccc(CCNS(=O)(=O)c2ccccc2)cc1 [SULOTROBAN] | 38.5 µM | 82% | 89% | 40%
5 | O=C(O)CCC/C=C\C[C@@H]1[C@H](CNNC(=O)Nc2ccccc2)[C@H]2CC[C@H]1O2 | 0.02 µM | 98% | 97% | 96%
6 | CCCCC[C@H](O)/C=C/C1C(C/C=C\CCCC(=O)O)C2OC1C1OC21 (some centres not stated) | 15.3 µM | – | – | –
7 | CC1([C@H](O)/C=C/C2C(C/C=C\CCCC(=O)O)C3OC2C2OC32)CCCCC1 (some centres not stated) | 0.53 µM | 67% | 85% | 22%
8 | COc1ccc2c(c1)c(CC(=O)O)c(C)n2C(=O)c1ccc(Cl)cc1 [INDOMETHACIN] | 6 µM | – | – | –
9 | O=C(O)CCC/C=C\CC1C(/C=C/[C@@H](O)CCc2ccc(O)cc2)C2OC1C1OC21 (some centres not stated) | 0.27 µM | 83% | 90% | 46%
10 | O=C(O)CCC/C=C\CC1C(/C=C/[C@H](O)C2CCCCC2)C2OC1C1OC21 (some centres not stated) | 17 µM | – | – | –
